Reference: the EternaBench riboswitch data

System: MS2 coat protein
Assay: apparent Kd, MS2 coat protein; higher = weaker binding; RNA-MaP array
Outline: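 Binding of fluorescently labeled MS2 coat protein, at 1.5 nM to 3 μM and room temperature, was measured with or without input ligand on designed RNAs transcribed on an Illumina sequencing chip from sequenced DNA templates. Apparent Kd was defined as the median of per-cluster binding-curve fits. No design measured on fewer than 10 clusters was kept.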

[1] = designed as: OFF switch for flavin mononucleotide, no ligand
[2] = ligand present: flavin mononucleotide, designed as: OFF switch for flavin mononucleotide
[3] = designed as: ON switch for flavin mononucleotide, no ligand
[4] = ligand present: flavin mononucleotide, designed as: ON switch for flavin mononucleotide
[5] = designed as: OFF switch for tryptophan, no ligand
[6] = ligand present: tryptophan, designed as: OFF switch for tryptophan
[7] = designed as: OFF switch for theophylline, no ligand
[8] = ligand present: theophylline, designed as: OFF switch for theophylline
[9] = designed as: ON switch for theophylline, no ligand
[10] = ligand present: theophylline, designed as: ON switch for theophylline

Row | Sequence | apparent Kd [1] [nM] | apparent Kd [2] [nM] | apparent Kd [3] [nM] | apparent Kd [4] [nM] | other results
1 | CAUGUCAAAGACAUGAGGAUCACCCAUGUAAUCCAAGACGCAAGAAGGGCGUGUUGAACUAACACGCAGGAUAUUGACCCUGUU | 57.5 | 73.4 | – | – | –
2 | AUUCAUUGAAACAUGAGGAUCACCCAUGUACACUGGCACUUACAGGAUAUUGAAUAUGGAAGUCGCAAGAAGGGUAACGUGAUC | – | – | 112 | 57 | –
3 | ACCAUCAUUGUUAGGAUAUGUAGAGUACUGAGGCUACAGAAGGAACAUGAGGAUCACCCAUGUGUUUCGGUGUA | 31 | 126 | – | – | –
4 | CCUAACCACAAGAAGGAUGAGAUGCGGCAUUUCAUAGGAUAUUGAUCACAUGAGGAUCACCCAUGUUGCCGUAAGGCGCUAGUC | – | – | 321 | 136 | –
5 | GUCAUCUGUUUAGGAUAUGCGGUAGACACCGGGCGAGAAACAUGAGGAUCACCCAUGUUCGGAUUGCAGAAGGAAACGGCAAUA | – | – | 13.6 | 17 | –
6 | GGCCAGGCAGCGGCCGCCACUUAGUGGGCCGAAUGUCCUUUGCUGAACAUGAGGAUCACCCAUGUAAGGACCGGGCUGUUCCGCA | – | – | – | – | apparent Kd [5]: 30.5 nM; apparent Kd [6]: 69.5 nM
7 | CAUGUACUAGGAUAUACAAUCACUCGUCAGGCAGCGUUAACACAUGAGGAUCACCCAUGUAGAAGGAGUUUAAA | 8.74 | 8.2 | – | – | –
8 | GGUCAACGAUUUUACAUGAGGAUCACCCAUGUUACGGUCGCCGAGGAUAUGUCAGGAUUAUCACAACAGAAGGCGGAAGACACC | – | – | 16.5 | 9.4 | –
9 | GAUUGCAUCGAUUCUCCACUCGCACCUGAUACCAGCGAUAGAAUUCGCCCUUGGCAGCAGUACACAUGAGGAUCACCCAUGUUAU | – | – | – | – | apparent Kd [7]: 30.7 nM; apparent Kd [8]: 75 nM
10 | CGAUGCGCAUUAUCCCACUGGUAUGAGUCUCGAGGACCGGUACGGCCGCCACUCGCUACCGUACAUGAGGAUCACCCAUGUAUUA | – | – | – | – | apparent Kd [5]: 28 nM; apparent Kd [6]: 45.9 nM
11 | ACAUGAGGAUCACCCAUGUCGAAGCACGCGCCACCUUCAAGCAGAAGGAAGUGACAAGUACUAGCUUAGGAUAUGCUCAAAGGU | – | – | 12.3 | 7 | –
12 | GUGAAGAUCCUAGGAUAUGAGACACCCGUAAGCUCAGAAGGAGGACGCGUAGAGGGUAACAUGAGGAUCACCCAUGUGAGUAAG | – | – | 16.9 | 12.2 | –
13 | CGAGUCUAGGAGAAGGCAUACAUGAGGAUCACCCAUGUCAAAGGGCACGUAACGAUAAUCCACCAUGAGGAUAUCCUGUUUAGA | 26.3 | 21.7 | – | – | –
14 | ACCCGAGAUACAGGAUAUGCGUCCGCGUGAGCCAUGGUUAAAGCACAUGAGGAUCACCCAUGUUGGCAGAAGGGAAUCUCAUGA | 53.7 | 19.3 | – | – | –
15 | UAGAGCUCGCAAGGAUAUAACGCACAGAAACAUGAGGAUCACCCAUGUGGAAAGGAUCAACGUCGUUAGAAGGUGCAGAAAUAU | – | – | 47.4 | 22 | –
16 | UCUAUACAUGAGGAUCACCCAUGUCAGGAUAUAAGCACCGGGCGAUUGUCACGCGGCCUUAGAAGGGACAGGAA | 17.4 | 28.8 | – | – | –
17 | ACUGAGUAAGGAUAUCCAUCAUACUAACGACGCGGAAAGAAGGAGAAGGUACAUGAGGAUCACCCAUGUGAAAA | 12.3 | 11.1 | – | – | –
18 | CUCAAACAUGAGGAUCACCCAUGUAAGGAUAUCCGUAAUAAAUUUGGUAAGAGGCGGCGGAGAAGGUACGCAGC | 19.1 | 17.9 | – | – | –
19 | CGUGUAGGGUAGGAUAUUCGAACACCACAAGGAGAAGAAGGACCUACAUGAGGAUCACCCAUGUGGUUAAUGGC | 112 | 225 | – | – | –
20 | AGGUCCGGAGAGAAGGCCGACUUUGUAAUACACGGAGGAUAUCUACCACAUGAGGAUCACCCAUGUCCACACCGCAAGUUGUAA | – | – | 15 | 10.8 | –
21 | GUCAAAUGUCAGAAGGUAGUGAUGUACUAAGGCUAAGGAUAUGAAGAAAAGAAAAUUACCGUUGACAUGAGGAUCACCCAUGUC | – | – | 13.8 | 9.86 | –

Row | Sequence | apparent Kd [1] [nM] | apparent Kd [2] [nM] | apparent Kd [3] [nM] | apparent Kd [4] [nM] | other results
22 | AAAACUACAGAUACCUUAACAUGAGGAUCACCCAUGUGAGCUGAGGAUAUGUCCACGCUUUAAGGACAGAAGGCAGGAGCAUAG | 25.2 | 36.9 | – | – | –
23 | AUACACAGAGUUAGGAUAUCUACAUAAAACAAAAUAGAGAAGGAACAUGAGGAUCACCCAUGUAAUGAUCAAAC | 9.99 | 9.45 | – | – | –
24 | GUAGUGCUAAGAGGAUAUACGUUCUGCACAUGAGGAUCACCCAUGUACAAGGAGCCCAACCGGCGGUAGAAGGCUUUGACAGGA | – | – | 17.4 | 11.3 | –
25 | UAGCUGCUUCAGAAGGCCGUUGGGUGAAAACGCUCCGGGUGCCACAUGAGGAUCACCCAUGUUUCGGAGGAUAUGAAAGCAUCC | 47.8 | 201 | – | – | –
26 | GACGAGAGACAGAAGGCUCGACUGUGGCUACGAGAUCUGAAAACAUGAGGAUCACCCAUGUUUCGAGAGGAUAUGUCGAAUUAU | 129 | 397 | – | – | –
27 | ACCUCAAUGGAUGAUACCAGCUCAAGGACGAACAUGAGGAUCACCCAUGUGACGUGGUGUAGCCCUUGGCAGCAUACUGACACCU | – | – | – | – | apparent Kd [9]: 39.4 nM; apparent Kd [10]: 21.3 nM
28 | GUGAAGUUAGUGAGCGUUAGUCAAGCCAAACGAGGACCGGUACGGCCGCCACUCGCGCAUCGACAUGAGGAUCACCCAUGUGCCG | – | – | – | – | apparent Kd [5]: 14.6 nM; apparent Kd [6]: 17.7 nM
29 | ACUAAACAUGAGGAUCACCCAUGUAAUUGAAGCUAAGGAUAUCAGAAGAAUGGUGAUUCAUGAGAAGGAAGCGAUU | – | – | 86.9 | 58.6 | –
30 | UCACGUCGCCGAGGAUAUGAUUACCGCUCUCCAUCAGAAGGCGGCGCGUGGUCCACAACAUGAGGAUCACCCAUGUCGAUUGAG | – | – | 64.9 | 10.7 | –
31 | CCGCAUAUGUGCCCAAUAUAACAUGAGGAUCACCCAUGUGGUAGAAGGAAUGCUCACGGCUCUCAUUAGGAUAUACCAGACUAU | – | – | 18.2 | 17.5 | –
32 | CGACAUUCAGGAUAUACAUGAGGAUCACCCAUGUUGAGAAGCACAAGAUACCAUAAAAGUAGAAGGGAACAAAA | 13.3 | 9.81 | – | – | –
33 | GAGGAGUAGUAGUCCGACACAUGAGGAUCACCCAUGUUAUGGAGAAGGCCGGAUCUGAGUAGAGCGGAGGAUAUCCUGAAUUAA | – | – | 26.7 | 19.8 | –
34 | UGGUAGCCACACUUCAAACAUCGACAAGAUACCAGUUAAUCAACGAACCCUUGGCAGCUUCGUACAUGAGGAUCACCCAUGUGGA | – | – | – | – | apparent Kd [7]: 18.2 nM; apparent Kd [8]: 23 nM
35 | AACGGUGCGCGAGGAUAUCACGUACCAAGAGGAUGAGAAGGCGCGCGUACAGGUUGGUGAACAUGAGGAUCACCCAUGUGGUAC | 99.5 | 87.2 | – | – | –
36 | CAACUGGCAGAGGAUACCAGAUCAUUUAGAAACAUGAGGAUCACCCAUGUCGUAAGGAUAAUCCCUUGGCAGCCUAUCCGCCUCG | – | – | – | – | apparent Kd [9]: 13.2 nM; apparent Kd [10]: 10.8 nM
37 | AAGCCACAUGAGGAUCACCCAUGUGAGGAUAUUCAUCUAGAUCAACAAGACACGGAUAGAAGAAGGCACGGUGG | 14 | 29.5 | – | – | –
38 | CCAUGCGAUAUAGUGAUACAUGAGGAUCACCCAUGUAAAGUGAGAAGGCCAAAUUAAUACUAAGUGGAGGAUAUCAUCGUGAGC | – | – | 53 | 20.7 | –
39 | GUAGCUGAGUGUGAUACCAGAAACGACGUCCUUUAUCAUAACAUGAGGAUCACCCAUGUCUUCCCUUGGCAGCACUUUUCGGUCU | – | – | – | – | apparent Kd [7]: 36.9 nM; apparent Kd [8]: 64.8 nM
40 | UAAGUACGACAGAAGGGAUGAAAUUAUAACAAAUCAGGAUAUGUGAGUUACCAAUGCAAGCAUUACAUGAGGAUCACCCAUGUG | – | – | 16.9 | 10.1 | –
41 | CGUUAAGAACAGAAGGCCGAGAUAAUGUUCAGCGGAGGAUAUGUGGAAGAUAGAACAUGAGGAUCACCCAUGUCAACUAGUACC | – | – | 6.01 | 5.82 | –
